According to ChEMBL document CHEMBL4350968, “Structure Guided Design, Synthesis, and Biological Evaluation of Novel Benzosuberene Analogues as Inhibitors of Tubulin Polymerization” (J Med Chem, 2019):
Calls of active or inactive are those of the source. No cut-off for these calls is given here.

Columns and labels:
SK-OV-3 = experiment: Cytotoxicity against human SKOV3 cells assessed as growth inhibition measured after 48 hrs by SRB assay; type: functional; details: SK-OV-3, 48 h
NCI-H460 = experiment: Cytotoxicity against human NCI-H460 cells assessed as growth inhibition measured after 48 hrs by SRB assay; type: functional; details: NCI-H460, 48 h
DU-145 = experiment: Cytotoxicity against human DU145 cells assessed as growth inhibition measured after 48 hrs by SRB assay; type: functional; details: DU-145, 48 h
Tubulin = Tubulin (Bos taurus, UniProt Q6B856+Q862L2+Q862F3); experiment: Inhibition of bovine brain tubulin polymerization preincubated for 15 mins followed by GTP addition and measured for 20 mins by turbidimetry-based spectrophotometric method
Procedure, shortened: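 Mixtures held 10 µM purified bovine brain tubulin, 0.8 M monosodium glutamate pH 6.6, 4% DMSO and varied compound concentrations. These were preincubated 15 min at 30 °C without GTP, then chilled to 0 °C, and GTP was added to 0.4 mM final. Temperature was raised to 30 °C and turbidity followed at 350 nm for 20 min.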

Tubulin (Homo sapiens) [1] = molecular target: T1, Tubulin (Homo sapiens) (UniProt P68371+Q9H4B7+P0DPH7+P68366+Q13509+Q71U36+P04350+Q3ZCM7+P07437+P68363+Q9BQE3+Q6PEY2+Q13885+Q9BVA1+Q9BUF5); experiment: Inhibition of [3H]colchicine binding to tubulin (unknown origin) at 5 uM measured after 10 mins by beckman scintillation counting method relative to control; type: protein-complex assay
Procedure, shortened: (§1)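 Each 0.1 mL mix held 1.0 µM tubulin, 5.0 µM [3H]colchicine, 5% DMSO and compound at 1.0 or 5.0 µM. Stabilising components were 1.0 M monosodium glutamate pH 6.6, 0.5 mg/mL BSA, 0.1 M glucose-1-phosphate, 1.0 mM MgCl2 and 1.0 mM GTP. After 10 min at 37 °C, reactions were stopped with ice-cold water and filtered on DEAE-cellulose. Bound label was counted and percent inhibition taken versus no-inhibitor samples, correcting for filter binding without tubulin.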

Tubulin (Homo sapiens) [2] = molecular target: T1, Tubulin (Homo sapiens); experiment: Inhibition of [3H]colchicine binding to tubulin (unknown origin) at 1 uM measured after 10 mins by beckman scintillation counting method relative to control; type: protein-complex assay; procedure, shortened: as §1
[3] = Toxicity in Copenhagen rat xenografted with human PC3 cells harboring DAB2IP-luc at 40 mg/kg, ip measured after 48 hrs; type: organism-based; details: in vivo
[4] = Toxicity in Copenhagen rat xenografted with human PC3 cells harboring DAB2IP-luc at 80 mg/kg, ip measured after 4 to 24 hrs; type: organism-based; details: in vivo
PC-3 [5] = experiment: Induction of vascular damage in human PC3 cells harboring DAB2IP-luc xenografted in Copenhagen rat assessed as reduction in light emission at 10 mg/kg, ip administered 24 hrs prior to 40 mg/kg, ip dosing for 4 hrs followed by CA4P dosing at 30 mg/kg, ip and measured after 4 to 24 hrs by bioluminescence imaging analysis; type: functional, organism-based
Procedure, shortened: (§2)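 Male Copenhagen rats (about 6 weeks old, 100-120 g) were implanted s.c. in the right thigh with 5 X 10⁵ PC3-DAB2IP-luc cells in 30% Matrigel. Tumors were at least 1 cm in diameter before treatment. Prodrug in saline (25 mg/mL) was given IP, one rat per regimen. Under isoflurane, 120 mg/kg D-luciferin was injected s.c. fresh at baseline, 4 h and 24 h. Tumor ROI light emission was followed over about 30 min.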

PC-3 [6] = experiment: Induction of vascular damage in human PC3 cells harboring DAB2IP-luc xenografted in Copenhagen rat assessed as reduction in light emission at 40 mg/kg, ip measured after 24 to 48 hrs by Bioluminescence imaging analysis; type: functional, organism-based; procedure, shortened: as §2
PC-3 [7] = experiment: Induction of vascular damage in human PC3 cells harboring DAB2IP-luc xenografted in Copenhagen rat assessed as reduction in light emission at 10 mg/kg, ip administered 6 hrs prior to 40 mg/kg, ip dosing and measured after 24 hrs by bioluminescence imaging analysis; type: functional, organism-based; procedure, shortened: as §2
PC-3 [8] = experiment: Induction of vascular damage in human PC3 cells harboring DAB2IP-luc xenografted in Copenhagen rat assessed as reduction in light emission at 80 mg/kg, ip measured after 4 to 24 hrs by Bioluminescence imaging analysis; type: functional, organism-based; procedure, shortened: as §2
PC-3 [9] = experiment: Induction of vascular damage in human PC3 cells harboring DAB2IP-luc xenografted in Copenhagen rat assessed as reduction in light emission at 10 mg/kg, ip measured after 4 to 24 hrs by Bioluminescence imaging analysis; type: functional, organism-based; procedure, shortened: as §2
PC-3 [10] = experiment: Induction of vascular damage in human PC3 cells harboring DAB2IP-luc xenografted in Copenhagen rat assessed as reduction in light emission at 40 mg/kg, ip measured after 4 hrs by Bioluminescence imaging analysis; type: functional, organism-based; procedure, shortened: as §2
PC-3 [11] = experiment: Induction of vascular damage in human PC3 cells harboring DAB2IP-luc xenografted in Copenhagen rat assessed as reduction in light emission at 10 mg/kg, ip administered 6 hrs prior to 40 mg/kg, ip dosing and measured after 4 hrs by bioluminescence imaging analysis relative to control; type: functional; set-up: scale not given: the % may be the effect or the level left; procedure, shortened: as §2
Tubulin (Homo sapiens) [12] = molecular target: T1, Tubulin (Homo sapiens); experiment: Inhibition of [3H]colchicine binding to tubulin (unknown origin) at 0.5 uM measured after 10 mins by beckman scintillation counting method relative to control; type: protein-complex assay
Tubulin (Homo sapiens) [13] = molecular target: T1, Tubulin (Homo sapiens); experiment: Inhibition of [3H]colchicine binding to tubulin (unknown origin) measured after 10 mins by beckman scintillation counting method relative to control; type: protein-complex assay
Procedure, shortened: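 The 0.1 mL mix held 1.0 µM tubulin, 5.0 µM [3H]colchicine, 5% DMSO and compound at 1.0 or 5.0 µM. It also held 1.0 M monosodium glutamate (pH 6.6), 0.5 mg/mL BSA, 0.1 M glucose-1-phosphate, 1.0 mM MgCl2 and 1.0 mM GTP. After 10 min at 37 °C the reaction was stopped on ice, the mix filtered through DEAE-cellulose and counted. Percent inhibition was taken against the no-inhibitor control, corrected for label bound without tubulin.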

Structure (SMILES)	GI50 (SK-OV-3) [nM]	GI50 (NCI-H460) [nM]	GI50 (DU-145) [nM]	IC50 (Tubulin) [nM]	inhibition (Tubulin (Homo sapiens) [1]) [%]	further results
COc1ccc2c(c1O)CCCC(Br)=C2c1cc(OC)c(OC)c(OC)c1	22.1	35.3	36.2	390	88	
COc1ccc2c(c1C#N)CCCC=C2c1cc(OC)c(OC)c(OC)c1	64.8	434	860	1100	62	
COc1cccc2c1C(=O)c1c(O)c3c(c(O)c1C2=O)C[C@@](O)(C(=O)CO)C[C@@H]3O[C@H]1C[C@H](N)[C@H](O)[C@H](C)O1 [DOXORUBICIN]	78.9	123	134			
COc1ccc2c(c1C)CCCC(Br)=C2c1cc(OC)c(OC)c(OC)c1	312	449	423	4900		inhibition (Tubulin (Homo sapiens) [2]): 35%
COc1ccc2c(c1C=O)CCCC=C2c1cc(OC)c(OC)c(OC)c1	57.2	84.7	40.2	3200	61	
COc1ccc2c(c1O)CCCC(=O)C2(O)c1cc(OC)c(OC)c(OC)c1 (stereo not given)	31.4	47.6	141	1200	72	
COc1ccc2c(c1O)CCCC(O)C2(O)c1cc(OC)c(OC)c(OC)c1 (stereo not given)	3030	3860	4040	> 20000	0	
COCCOCCOc1c(OC)ccc2c1CCCC=C2c1cc(OC)c(OC)c(OC)c1	6520	1900	5660	> 20000		
COc1cc(C2=CC(O)CCc3c2ccc(OC)c3OC)cc(OC)c1OC (stereo not given)	263	432	439	3800	28	
COc1ccc2c(c1CO)CCCC=C2c1cc(OC)c(OC)c(OC)c1		62.8		630	76	
COc1ccc2c(c1O)CCC(NC(C)=O)C=C2c1cc(OC)c(OC)c(OC)c1 (stereo not given)		334	1200		0.4	
COc1cc(C2CCc3c(ccc(OC)c3OC)C(=O)C2)cc(OC)c1OC (stereo not given)	5770	2000	4450	> 20000	0	
COc1ccc2c(c1O)CCCC=C2c1cc(OC)c(OC)c(OC)c1				850	95	inhibition (Tubulin (Homo sapiens) [2]): 73%
COc1cc(C2=CCCCc3c2ccc(OC)c3OCCO)cc(OC)c1OC	3220	855	3760	> 20000		
CCOC(=O)c1c(OC)ccc2c1CCCC=C2c1cc(OC)c(OC)c(OC)c1	299	353	631	1000	47	
COc1cc(C2=CC=CCc3c2ccc(OC)c3OP(=O)([O-])[O-])cc(OC)c1OC.[Na+].[Na+]		29.1		16000	45	Activity [3]: Non-Toxic; Activity [4]: Non-Toxic; Activity (PC-3 [5]): Active; Activity (PC-3 [6]): inactive; Activity (PC-3 [7]): inactive; Activity (PC-3 [8]): inactive; Activity (PC-3 [9]): inactive; Activity (PC-3 [10]): Active; Activity (PC-3 [11]): 95%
COc1cc(C2(O)C=CCCc3c2ccc(OC)c3OC)cc(OC)c1OC (stereo not given)	27200	70500	26000	> 20000	0	
COc1ccc(/C=C\c2cc(OC)c(OC)c(OC)c2)cc1OP(=O)(O)O [FOSBRETABULIN DISODIUM]	1.19	1.94	3.23			
COc1ccc2c(c1O)CCCCC2(O)c1cc(OC)c(OC)c(OC)c1 (stereo not given)	394	173	33	> 20000		
COc1ccc(/C=C\c2cc(OC)c(OC)c(OC)c2)cc1O [COMBRETASTATIN A4]	4.55	2.23	3.27			
COc1ccc2c(c1O)CC=CC=C2c1cc(OC)c(OC)c(OC)c1		58.1		480	95	inhibition (Tubulin (Homo sapiens) [12]): 68%
COc1ccc2c(c1C#N)CCC=C2c1cc(OC)c(OC)c(OC)c1	38.4	60.5	25.2	370	73	
CC(=O)O[C@H]1C(=O)[C@@]2(C)[C@H]([C@H](OC(=O)c3ccccc3)[C@]3(O)C[C@H](OC(=O)[C@H](O)[C@@H](NC(=O)c4ccccc4)c4ccccc4)C(C)=C1C3(C)C)[C@]1(OC(C)=O)CO[C@@H]1C[C@@H]2O [PACLITAXEL]	1.34	1.76	1.47			inhibition (Tubulin (Homo sapiens) [13]): inactive
